Assay results published in ChEMBL document CHEMBL4130487, “A pentanoic acid derivative targeting matrix metalloproteinase-2 (MMP-2) induces apoptosis in a chronic myeloid leukemia cell line” (Eur J Med Chem, 2017).

What was measured:
K562 [1] = test: Induction of apoptosis in human K562 cells assessed as increase in early apoptotic cells at 2.5 to 10 uM after 48 hrs by Annexin V-FITC/propidium iodide staining based flow cytometry relative to control; format: functional
K562 [2] = test: Induction of apoptosis in human K562 cells assessed as live cells at 5 uM after 48 hrs by Annexin V-FITC/propidium iodide staining based flow cytometry (reference value: 90.1%); format: functional
[3] = biological target: Matrix metalloproteinase-9 (Homo sapiens, UniProt P14780); test: Inhibition of recombinant human MMP9 (Phe107 to Pro449 residues) expressed in Escherichia coli using Ac-Pro-Leu-Gly-S-Leu-Leu-Gly-OEt as substrate after 1 hr measured at 1 min time interval for 30 mins by microplate photometric method
In short: (§1)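 Commercial MMP kits; compound preincubated with enzyme before chromogenic substrate was added. Reactions at 37 °C for 1 h, with at least six inhibitor concentrations in triplicate. Absorbance at 410 nm read every 1 min for 30 min. NNGH used as reference inhibitor. IC50 taken from semi-logarithmic dose-response plots.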

K562 [4] = test: Downregulation of MMP2 protein expression in human K562 cells assessed as MMP2 positive population at 2.5 uM after 48 hrs by FITC staining based flow cytometry (reference value: 98.4%)
K562 [5] = test: Cell cycle arrest in human K562 cells assessed as accumulation at G1/S-phase at 10 uM after 24 hrs by propidium iodide staining based flow cytometry (reference value: 21.8%)
K562 [6] = test: Induction of apoptosis in human K562 cells assessed as early apoptotic cells at 2.5 uM after 48 hrs by Annexin V-FITC/propidium iodide staining based flow cytometry (reference value: 9.6%); format: functional
K562 [7] = test: Induction of apoptosis in human K562 cells assessed as live cells at 10 uM after 48 hrs by Annexin V-FITC/propidium iodide staining based flow cytometry (reference value: 90.1%); format: functional
K562 [8] = test: Cell cycle arrest in human K562 cells assessed as accumulation at G2/M-phase at 5 uM after 48 hrs by propidium iodide staining based flow cytometry (reference value: 35.3%); format: functional
K562 [9] = test: Cell cycle arrest in human K562 cells assessed as accumulation at sub-G1 phase at 10 uM after 48 hrs by propidium iodide staining based flow cytometry (reference value: 1%); format: functional
Interstitial collagenase = biological target: T1, Interstitial collagenase (Homo sapiens, UniProt P03956); test: Inhibition of recombinant human MMP1 (Phe100 to Gln268 residues) using Ac-Pro-Leu-Gly-S-Leu-Leu-Gly-OEt as substrate after 1 hr measured at 1 min time interval for 30 mins by microplate photometric method; in short: as §1
T1 sequence (P03956 whole entry): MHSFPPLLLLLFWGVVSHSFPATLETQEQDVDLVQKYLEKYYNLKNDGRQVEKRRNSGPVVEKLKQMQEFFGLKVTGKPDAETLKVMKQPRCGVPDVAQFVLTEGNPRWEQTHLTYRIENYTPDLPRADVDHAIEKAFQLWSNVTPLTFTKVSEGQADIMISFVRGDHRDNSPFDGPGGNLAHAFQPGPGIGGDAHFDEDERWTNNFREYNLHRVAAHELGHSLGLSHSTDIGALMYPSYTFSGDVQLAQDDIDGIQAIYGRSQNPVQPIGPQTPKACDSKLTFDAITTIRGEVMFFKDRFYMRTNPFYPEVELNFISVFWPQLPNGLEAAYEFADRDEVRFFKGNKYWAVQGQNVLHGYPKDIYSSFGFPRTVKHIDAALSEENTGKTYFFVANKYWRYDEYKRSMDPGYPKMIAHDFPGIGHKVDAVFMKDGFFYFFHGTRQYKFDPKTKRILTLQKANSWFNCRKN

K562 [10] = test: Cell cycle arrest in human K562 cells assessed as accumulation at sub-G1 phase at 5 uM after 24 hrs by propidium iodide staining based flow cytometry (reference value: 1%)
K562 [11] = test: Induction of apoptosis in human K562 cells assessed as necrotic cells at 10 uM after 48 hrs by Annexin V-FITC/propidium iodide staining based flow cytometry (reference value: 0%); format: functional
K562 [12] = test: Downregulation of MMP2 protein expression in human K562 cells assessed as MMP2 positive population at 5 uM after 48 hrs by FITC staining based flow cytometry (reference value: 98.4%)
K562 [13] = test: Anti-invasive activity against human K562 cells assessed as at 2.5 uM after 24 hrs by CyQuantGR dye based fluorimetric QCM EC matrix assay relative to control; format: functional; conditions: K562, 24 h
In short: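 K562 cells (1X10^6 cells/ml) starved overnight in FBS-free medium, then placed in inserts in FBS-free medium with 5% BSA, with 5% FBS medium below as chemoattractant. Treated at 2.5, 5 and 10 μM in triplicate for 24 h alongside an untreated control. Invaded cells were detached, stained with CyQuantGR and read by fluorescence (ex 480/em 520 nm). Results given as % of control, mean ± SD.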

K562 [14] = test: Cell cycle arrest in human K562 cells assessed as accumulation at G1-phase at 2.5 uM after 24 hrs by propidium iodide staining based flow cytometry (reference value: 27.5%)
PBMC = test: Cytotoxicity against human PBMC assessed as reduction in cell viability after 48 hrs by MTT assay; format: cell-based
In short: (§2)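 A549, MDA-MB-231, K562, U937 and PBMC (PBMC from healthy donors) seeded at 1×10^3 cells/well and left 24 h, then exposed to compounds for 48 h at 37 °C, 5% CO2. Adherent lines were grown in DMEM, the others in RPMI-1640 with 10% heat-inactivated FBS. MTT read-out; viability expressed as % of untreated control. IC50 taken as the concentration giving 50% viability loss.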

A549 = test: Cytotoxicity against human A549 cells assessed as reduction in cell viability after 48 hrs by MTT assay; format: functional, cell-based; conditions: A549, 48 h; in short: as §2
K562 [15] = test: Downregulation of MMP2 protein expression in human K562 cells assessed as MMP2 negative population at 2.5 uM after 48 hrs by FITC staining based flow cytometry (reference value: 1.6%)
K562 [16] = test: Downregulation of MMP2 protein expression in human K562 cells assessed as MMP2 negative population at 10 uM after 48 hrs by FITC staining based flow cytometry (reference value: 1.6%)
K562 [17] = test: Cell cycle arrest in human K562 cells assessed as accumulation at sub-G1 phase at 2.5 uM after 24 hrs by propidium iodide staining based flow cytometry (reference value: 1%)
[18] = biological target: Macrophage metalloelastase (Homo sapiens, UniProt P39900); test: Inhibition of recombinant human MMP12 (Phe99 to Leu271 residues) expressed in Escherichia coli using Ac-Pro-Leu-Gly-S-Leu-Leu-Gly-OEt as substrate after 1 hr measured at 1 min time interval for 30 mins by microplate photometric method; in short: as §1
Sequence of Macrophage metalloelastase (P39900 whole entry): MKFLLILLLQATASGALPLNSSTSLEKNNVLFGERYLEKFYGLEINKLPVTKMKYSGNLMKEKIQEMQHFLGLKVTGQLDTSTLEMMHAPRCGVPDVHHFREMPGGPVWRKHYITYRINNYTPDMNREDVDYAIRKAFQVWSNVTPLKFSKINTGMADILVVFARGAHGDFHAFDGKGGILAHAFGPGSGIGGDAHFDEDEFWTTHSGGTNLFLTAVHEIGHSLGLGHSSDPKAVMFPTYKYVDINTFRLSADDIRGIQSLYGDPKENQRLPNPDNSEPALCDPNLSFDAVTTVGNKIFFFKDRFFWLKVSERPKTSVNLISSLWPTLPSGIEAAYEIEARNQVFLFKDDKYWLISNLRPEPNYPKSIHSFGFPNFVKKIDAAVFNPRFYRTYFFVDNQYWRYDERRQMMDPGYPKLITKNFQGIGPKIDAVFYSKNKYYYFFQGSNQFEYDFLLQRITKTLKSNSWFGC

Sequence of Matrix metalloproteinase-9 (P14780 whole entry): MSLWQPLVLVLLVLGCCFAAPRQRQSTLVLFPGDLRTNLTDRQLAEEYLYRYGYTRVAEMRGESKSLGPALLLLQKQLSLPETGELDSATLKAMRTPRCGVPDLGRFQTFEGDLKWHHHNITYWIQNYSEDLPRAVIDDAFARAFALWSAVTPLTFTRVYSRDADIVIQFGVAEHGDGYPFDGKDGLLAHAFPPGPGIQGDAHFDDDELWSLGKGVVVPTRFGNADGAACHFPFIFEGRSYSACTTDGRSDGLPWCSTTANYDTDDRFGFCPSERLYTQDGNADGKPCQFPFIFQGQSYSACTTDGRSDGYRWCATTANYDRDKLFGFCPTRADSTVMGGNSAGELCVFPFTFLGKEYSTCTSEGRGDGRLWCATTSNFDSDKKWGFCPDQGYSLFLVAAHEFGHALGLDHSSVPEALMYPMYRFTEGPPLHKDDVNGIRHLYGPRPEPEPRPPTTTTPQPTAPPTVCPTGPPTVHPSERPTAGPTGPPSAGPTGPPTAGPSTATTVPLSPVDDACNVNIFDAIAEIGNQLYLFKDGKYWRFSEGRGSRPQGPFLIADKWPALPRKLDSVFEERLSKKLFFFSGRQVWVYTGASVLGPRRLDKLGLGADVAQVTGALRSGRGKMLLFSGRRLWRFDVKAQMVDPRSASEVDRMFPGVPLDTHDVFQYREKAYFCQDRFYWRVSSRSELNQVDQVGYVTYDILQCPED

IC50 [3]: 6.8 µM
IC50 (Interstitial collagenase): > 500 µM
IC50 [18]: 493 µM
Structure (SMILES): CCCCCNC(=O)CC[C@H](NS(=O)(=O)c1ccc([N+](=O)[O-])cc1)C(=O)O
fold change (FC) (K562 [1]): <=300
Activity (K562 [2]): 76%
Activity (K562 [4]): 26.3%
Activity (K562 [5]): 14%
Activity (K562 [6]): 14.3%
Activity (K562 [7]): 74%
Activity (K562 [8]): 32.2%
Activity (K562 [9]): 4.6%
Activity (K562 [10]): 2.4%
Activity (K562 [11]): 0.4%
Activity (K562 [12]): 18.9%
inhibition at 2.5 µM (K562 [13]): 12.4%
Activity (K562 [14]): 30.7%
IC50 (PBMC): > 1000 µM
IC50 (A549): 206 µM
Activity (K562 [15]): 73.7%
Activity (K562 [16]): 84.4%
Activity (K562 [17]): 1.4%
